# Experiments:
# [1] = target: Bromodomain adjacent to zinc finger domain protein 2A (Homo sapiens, UniProt Q9UIF9); test: Inhibition of human BAZ2A expressed in Escherichia coli BL21 after 1 hr by BROMOscan assay
# [2] = Apparent permeability across apical side to basolateral side in human Caco2 cells at 10 uM after 2 hrs by LC-MS/MS analysis; assay type: ADME, cell-based; settings: Caco-2
# [3] = tested on: SW-620; test: Growth inhibition of human SW620 cells after 72 hrs; assay type: functional; settings: SW-620, 72 h
# [4] = Growth inhibition of human OCUM1 cells after 72 hrs; assay type: functional; settings: OCUM1, 72 h
# [5] = target: T1, Bromodomain and PHD finger-containing protein 3 (Homo sapiens, UniProt Q9ULD4); test: Binding affinity to human BRPF3 by isothermal titration calorimetry
# T1 sequence (Q9ULD4 whole entry): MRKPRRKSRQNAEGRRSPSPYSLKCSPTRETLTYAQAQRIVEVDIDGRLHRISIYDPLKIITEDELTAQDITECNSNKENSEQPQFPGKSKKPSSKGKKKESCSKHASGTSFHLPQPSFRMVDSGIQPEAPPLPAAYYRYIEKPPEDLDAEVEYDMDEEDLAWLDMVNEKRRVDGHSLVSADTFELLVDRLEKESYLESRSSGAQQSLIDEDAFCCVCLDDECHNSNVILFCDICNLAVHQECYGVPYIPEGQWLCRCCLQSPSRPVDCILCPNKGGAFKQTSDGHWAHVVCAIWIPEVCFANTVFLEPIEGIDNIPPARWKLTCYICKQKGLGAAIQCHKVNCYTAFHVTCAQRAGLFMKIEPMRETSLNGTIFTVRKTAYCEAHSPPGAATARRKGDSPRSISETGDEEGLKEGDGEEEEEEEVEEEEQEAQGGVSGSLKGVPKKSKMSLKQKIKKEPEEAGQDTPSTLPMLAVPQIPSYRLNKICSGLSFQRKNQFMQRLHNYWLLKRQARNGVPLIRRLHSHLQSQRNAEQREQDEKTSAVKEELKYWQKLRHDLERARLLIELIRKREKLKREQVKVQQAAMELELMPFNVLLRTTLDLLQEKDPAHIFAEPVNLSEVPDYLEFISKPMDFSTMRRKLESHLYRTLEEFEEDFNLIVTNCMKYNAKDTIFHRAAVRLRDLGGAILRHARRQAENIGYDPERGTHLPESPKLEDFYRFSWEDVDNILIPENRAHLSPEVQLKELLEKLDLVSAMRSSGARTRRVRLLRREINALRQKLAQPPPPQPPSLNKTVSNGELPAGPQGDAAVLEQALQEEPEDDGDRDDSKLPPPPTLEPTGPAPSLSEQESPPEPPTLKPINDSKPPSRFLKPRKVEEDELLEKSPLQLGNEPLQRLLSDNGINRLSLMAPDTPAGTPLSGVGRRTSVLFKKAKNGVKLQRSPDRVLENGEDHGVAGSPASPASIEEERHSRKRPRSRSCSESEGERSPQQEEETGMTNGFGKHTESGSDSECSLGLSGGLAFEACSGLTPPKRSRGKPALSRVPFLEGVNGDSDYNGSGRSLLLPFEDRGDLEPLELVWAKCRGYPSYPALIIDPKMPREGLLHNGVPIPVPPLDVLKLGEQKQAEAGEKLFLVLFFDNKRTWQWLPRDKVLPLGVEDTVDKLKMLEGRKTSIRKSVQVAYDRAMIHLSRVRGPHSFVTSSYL
# [6] = target: hERG (KCNH2) (Homo sapiens, UniProt Q12809); test: Inhibition of human ERG at 30 uM
# [7] = tested on: NUGC-4; test: Growth inhibition of human NUGC4 cells after 72 hrs; assay type: functional; settings: NUGC-4, 72 h
# [8] = tested on: SW48; test: Growth inhibition of human SW48 cells after 72 hrs; assay type: functional; settings: SW48, 72 h
# [9] = tested on: CWR22R; test: Growth inhibition of human 22Rv1 cells after 72 hrs; assay type: functional; settings: 22Rv1, 72 h
# [10] = AUC (0 to infinity) in CD-1 mouse blood at 3 mg/kg, po; assay type: ADME, organism-based; parameters: dose 3 mg/kg, time infinity, route oral; settings: whole blood
# Summary of the method: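 Female CD-1 mice (n = 3), single dosing: intravenous 1.0 mg/kg, or oral 3.0 mg/kg given as a suspension. Blood levels were followed over time to derive clearance, volume of distribution, elimination half-life, Cmax, Tmax, AUC0−∞, oral bioavailability and fraction absorbed.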
# [11] = target: T2, Peregrin (Homo sapiens, UniProt P55201); test: Binding affinity to human BRPF1 by isothermal titration calorimetry
# T2 sequence (P55201 whole entry): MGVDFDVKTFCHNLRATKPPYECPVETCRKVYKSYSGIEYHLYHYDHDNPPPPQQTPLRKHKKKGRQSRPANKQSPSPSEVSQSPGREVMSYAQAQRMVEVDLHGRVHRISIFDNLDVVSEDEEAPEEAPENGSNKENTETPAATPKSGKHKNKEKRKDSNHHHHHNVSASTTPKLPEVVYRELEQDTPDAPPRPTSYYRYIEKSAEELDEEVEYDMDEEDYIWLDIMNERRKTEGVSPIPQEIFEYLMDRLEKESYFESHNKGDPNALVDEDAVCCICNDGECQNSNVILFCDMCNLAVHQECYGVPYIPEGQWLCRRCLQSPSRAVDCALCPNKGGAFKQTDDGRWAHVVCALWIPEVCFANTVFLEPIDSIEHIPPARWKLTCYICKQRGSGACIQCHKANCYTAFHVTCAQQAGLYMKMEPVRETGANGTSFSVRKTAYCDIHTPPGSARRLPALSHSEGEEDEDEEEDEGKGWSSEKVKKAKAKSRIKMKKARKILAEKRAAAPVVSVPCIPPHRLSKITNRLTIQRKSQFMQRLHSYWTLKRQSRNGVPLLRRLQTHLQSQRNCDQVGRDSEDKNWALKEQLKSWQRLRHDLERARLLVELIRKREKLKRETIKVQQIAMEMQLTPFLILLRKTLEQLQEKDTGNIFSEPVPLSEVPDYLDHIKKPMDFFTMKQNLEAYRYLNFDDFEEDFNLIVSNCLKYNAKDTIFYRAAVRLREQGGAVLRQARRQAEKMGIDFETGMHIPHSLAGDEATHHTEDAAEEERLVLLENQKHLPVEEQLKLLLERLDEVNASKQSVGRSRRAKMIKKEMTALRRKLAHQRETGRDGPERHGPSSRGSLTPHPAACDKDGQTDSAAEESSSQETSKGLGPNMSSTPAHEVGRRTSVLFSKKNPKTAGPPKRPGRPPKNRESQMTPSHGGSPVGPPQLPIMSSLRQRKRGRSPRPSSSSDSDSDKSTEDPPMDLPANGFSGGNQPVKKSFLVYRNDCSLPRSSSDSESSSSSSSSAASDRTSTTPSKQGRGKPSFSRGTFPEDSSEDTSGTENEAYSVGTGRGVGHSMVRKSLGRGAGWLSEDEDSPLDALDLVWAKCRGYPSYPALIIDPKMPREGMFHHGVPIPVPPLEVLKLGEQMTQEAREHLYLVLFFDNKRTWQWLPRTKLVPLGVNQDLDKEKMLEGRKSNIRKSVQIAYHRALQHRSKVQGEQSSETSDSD
# Summary of the method: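 Titration of compound into BRPF1 bromodomain; binding heats recorded per injection, normalized enthalpies fitted by nonlinear least squares to a single-binding-site model to give KD, ΔH and TΔS.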
# Sequence of hERG (KCNH2) (Q12809 whole entry): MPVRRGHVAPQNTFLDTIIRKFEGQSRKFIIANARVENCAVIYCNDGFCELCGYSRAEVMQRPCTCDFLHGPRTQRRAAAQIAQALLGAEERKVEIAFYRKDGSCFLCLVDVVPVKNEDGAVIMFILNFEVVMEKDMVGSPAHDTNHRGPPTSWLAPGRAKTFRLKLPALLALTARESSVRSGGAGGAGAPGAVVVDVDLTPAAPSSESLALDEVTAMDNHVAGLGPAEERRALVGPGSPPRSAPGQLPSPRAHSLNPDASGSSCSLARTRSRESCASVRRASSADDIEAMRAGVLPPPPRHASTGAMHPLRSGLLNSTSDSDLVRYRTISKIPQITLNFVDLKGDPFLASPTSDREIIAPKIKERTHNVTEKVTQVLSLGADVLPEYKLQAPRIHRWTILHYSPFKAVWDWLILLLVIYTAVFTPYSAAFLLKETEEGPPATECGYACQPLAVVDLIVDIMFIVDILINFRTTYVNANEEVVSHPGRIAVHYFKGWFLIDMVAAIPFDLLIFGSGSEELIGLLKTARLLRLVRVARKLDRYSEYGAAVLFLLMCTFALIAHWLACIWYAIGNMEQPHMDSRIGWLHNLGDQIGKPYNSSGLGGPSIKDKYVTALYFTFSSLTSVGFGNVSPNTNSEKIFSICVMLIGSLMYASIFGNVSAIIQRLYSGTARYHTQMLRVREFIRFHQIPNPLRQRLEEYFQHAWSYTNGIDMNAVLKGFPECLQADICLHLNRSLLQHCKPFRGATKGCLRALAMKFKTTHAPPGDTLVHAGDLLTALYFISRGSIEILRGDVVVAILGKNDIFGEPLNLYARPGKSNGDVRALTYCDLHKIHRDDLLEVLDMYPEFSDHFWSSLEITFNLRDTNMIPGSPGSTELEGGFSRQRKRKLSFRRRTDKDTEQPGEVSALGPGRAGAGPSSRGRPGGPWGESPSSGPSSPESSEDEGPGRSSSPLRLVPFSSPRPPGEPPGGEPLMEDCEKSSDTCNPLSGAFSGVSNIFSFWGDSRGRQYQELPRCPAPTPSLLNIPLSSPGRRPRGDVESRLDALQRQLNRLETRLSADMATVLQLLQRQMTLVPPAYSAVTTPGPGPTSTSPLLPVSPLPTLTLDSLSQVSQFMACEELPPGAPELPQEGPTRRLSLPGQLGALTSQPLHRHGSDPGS
# Sequence of Bromodomain adjacent to zinc finger domain protein 2A (Q9UIF9 whole entry, the tested form may be a part): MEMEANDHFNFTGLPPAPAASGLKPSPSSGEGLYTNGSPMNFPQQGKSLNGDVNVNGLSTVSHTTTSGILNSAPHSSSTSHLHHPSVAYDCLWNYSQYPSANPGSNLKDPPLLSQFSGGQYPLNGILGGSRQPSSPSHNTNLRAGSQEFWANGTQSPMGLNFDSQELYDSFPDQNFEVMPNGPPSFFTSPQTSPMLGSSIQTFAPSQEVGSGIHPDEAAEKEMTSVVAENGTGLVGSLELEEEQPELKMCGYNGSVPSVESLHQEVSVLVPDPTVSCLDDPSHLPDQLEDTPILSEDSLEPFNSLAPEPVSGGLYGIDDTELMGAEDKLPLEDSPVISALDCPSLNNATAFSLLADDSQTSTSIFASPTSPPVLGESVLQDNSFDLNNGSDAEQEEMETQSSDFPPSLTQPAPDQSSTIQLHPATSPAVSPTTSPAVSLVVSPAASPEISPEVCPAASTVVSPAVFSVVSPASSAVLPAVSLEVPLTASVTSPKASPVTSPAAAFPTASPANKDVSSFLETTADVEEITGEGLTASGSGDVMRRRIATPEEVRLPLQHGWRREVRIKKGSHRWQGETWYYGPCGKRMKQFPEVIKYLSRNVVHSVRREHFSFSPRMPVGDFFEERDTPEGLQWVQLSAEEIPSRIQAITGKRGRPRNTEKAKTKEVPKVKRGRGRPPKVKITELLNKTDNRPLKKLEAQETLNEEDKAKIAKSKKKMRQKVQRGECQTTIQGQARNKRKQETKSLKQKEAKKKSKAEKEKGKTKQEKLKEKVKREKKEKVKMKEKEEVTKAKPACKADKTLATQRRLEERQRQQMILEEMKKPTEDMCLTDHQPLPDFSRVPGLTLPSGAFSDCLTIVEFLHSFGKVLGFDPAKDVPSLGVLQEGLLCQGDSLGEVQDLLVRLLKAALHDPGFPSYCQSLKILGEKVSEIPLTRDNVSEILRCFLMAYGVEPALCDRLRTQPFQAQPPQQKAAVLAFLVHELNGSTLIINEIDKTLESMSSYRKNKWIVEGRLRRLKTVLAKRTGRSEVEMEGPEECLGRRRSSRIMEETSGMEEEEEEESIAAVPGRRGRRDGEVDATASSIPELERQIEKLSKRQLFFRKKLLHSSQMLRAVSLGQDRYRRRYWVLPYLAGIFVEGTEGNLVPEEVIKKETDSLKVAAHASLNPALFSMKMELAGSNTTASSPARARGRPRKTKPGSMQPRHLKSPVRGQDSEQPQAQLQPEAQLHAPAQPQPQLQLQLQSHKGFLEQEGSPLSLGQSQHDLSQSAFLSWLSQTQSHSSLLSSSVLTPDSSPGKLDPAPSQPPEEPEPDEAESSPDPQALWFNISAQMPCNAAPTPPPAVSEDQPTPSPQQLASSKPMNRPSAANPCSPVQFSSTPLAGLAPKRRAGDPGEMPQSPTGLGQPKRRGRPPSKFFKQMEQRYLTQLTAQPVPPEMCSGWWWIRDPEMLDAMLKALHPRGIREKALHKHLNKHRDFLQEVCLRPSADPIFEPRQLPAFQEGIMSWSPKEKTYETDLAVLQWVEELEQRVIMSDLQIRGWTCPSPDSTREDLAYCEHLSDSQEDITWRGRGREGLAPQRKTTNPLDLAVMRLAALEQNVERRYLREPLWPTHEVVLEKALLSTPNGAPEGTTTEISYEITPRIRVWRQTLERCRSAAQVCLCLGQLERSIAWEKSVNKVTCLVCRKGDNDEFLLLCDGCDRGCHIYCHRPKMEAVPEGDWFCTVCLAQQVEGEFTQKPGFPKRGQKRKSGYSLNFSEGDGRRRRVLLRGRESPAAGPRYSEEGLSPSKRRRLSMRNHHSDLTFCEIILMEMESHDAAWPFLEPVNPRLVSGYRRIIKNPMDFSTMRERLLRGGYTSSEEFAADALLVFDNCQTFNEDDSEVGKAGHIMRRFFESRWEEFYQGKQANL
Compound,IC50 [1],"Papp A→B at 2 h, 10 µM [2]",GI50 [3],GI50 [4],Kd [5],inhibition at 30 µM [6],GI50 [7],GI50 [8],GI50 [9],AUC(0-inf) [10],Kd [11]
CCc1cc2cc(NS(=O)(=O)c3ccc(C#N)cc3)ccc2n(CC)c1=O,> 100000 nM,,,,,,,,,,
Cc1cc2cc(NS(=O)(=O)c3ccc(C#N)cc3)ccc2n(C)c1=O,,10 ×10⁻⁶ cm/s,1000 to 10000 nM,1000 to 10000 nM,940 nM,45.6%,1000 to 10000 nM,1000 to 10000 nM,1000 to 10000 nM,5700 ng·h/mL,40 nM

# From ChEMBL document CHEMBL4052588, “Design of a Biased Potent Small Molecule Inhibitor of the Bromodomain and PHD Finger-Containing (BRPF) Proteins Suitable for Cellular and in Vivo Studies” (J Med Chem, 2017)
